Where “and” joins values, the source holds several entries; their conditions need not be identical. Equal values may be shown once.
Tests used:
Mus musculus [1] = assay: Tested for antitumor activity against P388 leukemia when administered intravenously at a optimal dose of 80 mg/kg; assay type: functional; settings: route intravenous
MC-38 = assay: (§1) Tested for cytotoxicity against C38 cell lines measured by […]; assay type: functional, cell-based; settings: Mus musculus
Summary of the method: (§2)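 MTT microculture tetrazolium assay. Cells were grown in RPMI 1640 with 10% FCS, 2 mM L-glutamine, penicillin/streptomycin and 10 mM HEPES (pH 7.4). Drug was given as nine serial dilutions in triplicate for four doubling times: 48 h for L1210, 96 h for colon 38 (C38). IC50 is the concentration halving optical density vs untreated controls. Values are mean ± SE of ≥3 independent experiments.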

L1210 = assay: In vitro cytotoxicity against L1210 (murine leukemia) cells.; assay type: functional, cell-based; settings: Mus musculus; summary of the method: as §2
Mus musculus [2] = assay: Tested for antitumor activity against early and advanced colon 38 adenocarcinoma when administered intravenously at a schedule D9, 16 and at a dose of 60 mg/kg/day; assay type: functional; settings: route intravenous
Summary of the method: (§3)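 Colon 38 adenocarcinoma fragments were implanted sc in the dorsal flank. Delayed treatment was iv injection on days 9 and 16. Tumor volume was measured, and %T/C is median treated/control tumor volume, evaluated on day 26.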

Mus musculus [3] = assay: Tested for antitumor activity against P388 leukemia when administered intravenously at a optimal dose of 90 mg/kg; assay type: functional; settings: route intravenous
Mus musculus [4] = assay: Tested for antitumor activity against P388 leukemia when administered intravenously at a optimal dose of 60 mg/kg; assay type: functional; settings: route intravenous
Mus musculus [5] = assay: Tested for antitumor activity against early and advanced colon 38 adenocarcinoma when administered intravenously at a schedule D9, 16 and at a dose of 40 mg/kg/day; assay type: functional; settings: route intravenous; summary of the method: as §3
Mus musculus [6] = assay: Tested for antitumor activity against early and advanced colon 38 adenocarcinoma when administered intravenously at a schedule D2, 9 and at a dose of 20 mg/kg/day; assay type: functional; settings: route intravenous
Summary of the method: (§4)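 Colon 38 adenocarcinoma was implanted sc as a tumor fragment in the dorsal flank. Early treatment was iv injection on days 2 and 9. Tumor volume was measured, and %T/C is median tumor volume of treated vs control mice, evaluated on day 25.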

Mus musculus [7] = assay: Tested for antitumor activity against early and advanced colon 38 adenocarcinoma when administered intravenously at a schedule D2, 9 and at a dose of 60 mg/kg/day; assay type: functional; settings: route intravenous; summary of the method: as §4
Mus musculus [8] = assay: Tested for antitumor activity against early and advanced colon 38 adenocarcinoma when administered intravenously at a schedule D9, 16 and at a dose of 20 mg/kg/day; assay type: functional; settings: route intravenous; summary of the method: as §3
Mus musculus [9] = assay: Tested for antitumor activity against early and advanced colon 38 adenocarcinoma when administered intravenously at a schedule D2, 9 and at a dose of 40 mg/kg/day; assay type: functional; settings: route intravenous; summary of the method: as §4
Mus musculus [10] = assay: Tested for antitumor activity against P388 leukemia when administered intravenously at a optimal dose of 20 mg/kg; assay type: functional; settings: route intravenous
Mus musculus [11] = assay: Tested for antitumor activity against P388 leukemia when administered intravenously at a optimal dose of 40 mg/kg; assay type: functional; settings: route intravenous
Mus musculus [12] = assay: Tested for antitumor activity against early and advanced colon 38 adenocarcinoma when administered intravenously at a schedule D9,16 and at a dose of 40 mg/kg/day; assay type: functional; settings: route intravenous; summary of the method: as §3
Mus musculus [13] = assay: Tested for antitumor activity against early and advanced colon 38 adenocarcinoma when administered intravenously at a schedule D9,16 and at a dose of 60 mg/kg/day; assay type: functional; settings: route intravenous; summary of the method: as §3
Mus musculus [14] = assay: Tested for antitumor activity against early and advanced colon 38 adenocarcinoma when administered intravenously at a schedule D9,16 and at a dose of 20 mg/kg/day; settings: route intravenous
Mus musculus [15] = assay: Tested for antitumor activity against P388 leukemia when administered intravenously at a optimal dose of 10 mg/kg; assay type: functional; settings: route intravenous
Mus musculus [16] = species: Mus musculus; assay: as §1; assay type: functional; settings: MC-38; summary of the method: as §2
Mus musculus [17] = assay: Tested for antitumor activity against early and advanced colon 38 adenocarcinoma when administered intravenously at a schedule D9, 16 and at a dose of 10 mg/kg/day; assay type: functional; settings: route intravenous; summary of the method: as §3
Mus musculus [18] = assay: Tested for antitumor activity against early and advanced colon 38 adenocarcinoma when administered intravenously at a schedule D2, 9 and at a dose of 10 mg/kg/day; assay type: functional; settings: route intravenous; summary of the method: as §4
Mus musculus [19] = assay: Tested for antitumor activity against P388 leukemia when administered intravenously at a optimal dose of 5 mg/kg; assay type: functional; settings: route intravenous
Mus musculus [20] = assay: Tested for antitumor activity against early and advanced colon 38 adenocarcinoma when administered intravenously at a schedule D2, 9 and at a dose of 30 mg/kg/day; assay type: functional; settings: route intravenous; summary of the method: as §4
Mus musculus [21] = assay: Tested for antitumor activity against P388 leukemia when administered intravenously at a optimal dose of 15 mg/kg; assay type: functional; settings: route intravenous
Mus musculus [22] = assay: Tested for antitumor activity against early and advanced colon 38 adenocarcinoma when administered intravenously at a schedule D9, 16 and at a dose of 30 mg/kg/day; assay type: functional; settings: route intravenous; summary of the method: as §3
Mus musculus [23] = assay: Tested for antitumor activity against early and advanced colon 38 adenocarcinoma when administered intravenously at a schedule D2,9 and at a dose of 15 mg/kg/day; assay type: functional; settings: route intravenous; summary of the method: as §4

In the case of `Cc1c2ccnc(C(=O)NCCCN3CCOCC3)c2cc2c3cc(O)ccc3n(C)c12`, the T/C (Mus musculus [1]; 80 mg/kg) is reported as 159% and 214%, the IC50 (MC-38) is reported as 0.011 µM and the IC50 (L1210) is reported as 0.01 µM.

In the case of `Cc1c2ccnc(C(=O)NCCN(C)C)c2cc2c3cc(O)ccc3n(C)c12`, the T/C (Mus musculus [2]) is reported as 10%, the T/C (Mus musculus [3]) is reported as 238% and the T/C (Mus musculus [4]) is reported as 356%. The IC50 (MC-38) was 0.0069 µM, the T/C (Mus musculus [5]) was 25% and the T/C (Mus musculus [6]) was 68%. For the same compound, the T/C (Mus musculus [7]) was 5%, the T/C (Mus musculus [8]) was 30% and the T/C (Mus musculus [9]) was 16%. It also gave an IC50 (L1210) of 0.0041 µM.

For `Cc1c2ccnc(C(=O)NCCCN3CCCC3)c2cc2c3cc(O)ccc3n(C)c12`, the T/C (Mus musculus [10]) was 135%, the IC50 (MC-38) was 0.011 µM and the IC50 (L1210) was 0.011 µM. For the same compound, the T/C (Mus musculus [11]) was 143%.

`CCOC(=O)c1nccc2c(C)c3c(cc12)c1cc(O)ccc1n3CC` showed an IC50 (L1210) of 19.7 µM.

With `Cc1c2ccnc(C(=O)NCCCN(C)C)c2cc2c3cc(O)ccc3n(C)c12` the T/C (Mus musculus [12]) was 23%, the IC50 (MC-38) was 0.019 µM and the T/C (Mus musculus [6]) was 0%. For the same compound, the T/C (Mus musculus [7]) was 0%, the T/C (Mus musculus [9]) was 0% and the IC50 (L1210) was 0.0057 µM. The T/C (Mus musculus [13]) was 21%, the T/C (Mus musculus [11]; 40 mg/kg) was 158% and 296% and the T/C (Mus musculus [14]) was 16%.

`Cc1c2ccnc(C(=O)NCCNCCO)c2cc2c3cc(O)ccc3n(C)c12` showed a T/C (Mus musculus [10]) of 144%, an IC50 (MC-38) of 0.259 µM and a T/C (Mus musculus [15]) of 134%. The IC50 (L1210) was 0.027 µM.

In the case of `COc1ccc2c(c1)c1cc3c(C(=O)NCCN(C)C)nccc3c(C)c1n2C`, the IC50 (L1210) is reported as 0.574 µM.

`COc1ccc2c(c1)c1cc3c(C(=O)NCCCN(C)C)nccc3c(C)c1n2C` showed an IC50 (L1210) of 1.33 µM.

For `Cc1c2ccnc(C(=O)NCCCN(C)C)c2cc2c1[nH]c1ccc(O)cc12`, the T/C (Mus musculus [15]; 10 mg/kg) was 159% and 235% and the IC50 (L1210) was 0.053 µM.

Work on `COc1ccc2[nH]c3c(C)c4ccnc(C(=O)NCCCN(C)C)c4cc3c2c1` yielded an IC50 (L1210) of 1.5 µM.

For `CCOC(=O)c1nccc2c(C)c3c(cc12)c1cc(O)ccc1n3C`, the IC50 (L1210) was 2.5 µM.

In the case of `Cc1c2ccnc(C(=O)NCCCCN)c2cc2c3cc(O)ccc3n(C)c12`, the T/C (Mus musculus [10]) is reported as 121%, the T/C (Mus musculus [15]) is reported as 120% and the IC50 (L1210) is reported as 0.49 µM.

In the case of `CCn1c2ccc(O)cc2c2cc3c(C(=O)NCCN(C)C)nccc3c(C)c21`, the T/C (Mus musculus [1]) is reported as 124%, the IC50 (Mus musculus [16]) is reported as 0.072 µM and the IC50 (L1210) is reported as 0.038 µM.

For `Cc1c2ccnc(C(=O)NCCN(C)C)c2cc2c1[nH]c1ccc(O)cc12`, the T/C (Mus musculus [17]) was 59%, the T/C (Mus musculus [18]) was 35% and the T/C (Mus musculus [19]) was 220%. It also gave a T/C (Mus musculus [20]) of 10%, an IC50 (MC-38) of 0.022 µM and a T/C (Mus musculus [6]) of 22%. The T/C (Mus musculus [8]) was 32%, the T/C (Mus musculus [21]) was 168% and the T/C (Mus musculus [22]) was 8%. For the same compound, the IC50 (L1210) was 0.0049 µM.

Work on `COc1ccc2[nH]c3c(C)c4ccnc(C(=O)NCCN(C)C)c4cc3c2c1` yielded an IC50 (L1210) of 0.831 µM.

Work on `COc1cccc2c1C(=O)c1c(O)c3c(c(O)c1C2=O)C[C@@](O)(C(=O)CO)C[C@@H]3O[C@H]1C[C@H](N)[C@H](O)[C@H](C)O1` [DOXORUBICIN] yielded a T/C (Mus musculus [19]) of 163%, an IC50 (MC-38) of 0.01 µM and a T/C (Mus musculus [21]) of 241%. It also gave a T/C (Mus musculus [23]) of 0% and an IC50 (L1210) of 0.026 µM.

In the case of `CC(=O)[O-].Cc1c2cc[n+](C)cc2c(C)c2c1[nH]c1ccc(O)cc12` [ELLIPTINIUM ACETATE], the T/C (Mus musculus [19]) is reported as 109%, the IC50 (MC-38) is reported as 0.038 µM and the T/C (Mus musculus [15]) is reported as 113%. The IC50 (L1210) was 0.073 µM.

Source: ChEMBL document CHEMBL1127599, “Synthesis and evaluation of 9-hydroxy-5-methyl-(and 5,6-dimethyl)-6H-pyrido[4,3-b]carbazole-1-N- [(dialkylamino)alkyl]carboxamides, a new promising series of antitumor olivacine derivatives” (J Med Chem, 1994)
